Values belong to the compound of their own block, whether it stands above or below them. The source made the active and inactive calls. The rule behind the calls is not given here.
What was measured:
[1] = target: T1, 5-hydroxytryptamine receptor 1A (Homo sapiens) (UniProt P08908); assay: Intrinsic activity at human recombinant 5-HT1A receptor expressed in HEK293 cells by [S35]GTPgammaS binding assay relative to 5-HT; format: functional, cell-based
T1 sequence (whole entry): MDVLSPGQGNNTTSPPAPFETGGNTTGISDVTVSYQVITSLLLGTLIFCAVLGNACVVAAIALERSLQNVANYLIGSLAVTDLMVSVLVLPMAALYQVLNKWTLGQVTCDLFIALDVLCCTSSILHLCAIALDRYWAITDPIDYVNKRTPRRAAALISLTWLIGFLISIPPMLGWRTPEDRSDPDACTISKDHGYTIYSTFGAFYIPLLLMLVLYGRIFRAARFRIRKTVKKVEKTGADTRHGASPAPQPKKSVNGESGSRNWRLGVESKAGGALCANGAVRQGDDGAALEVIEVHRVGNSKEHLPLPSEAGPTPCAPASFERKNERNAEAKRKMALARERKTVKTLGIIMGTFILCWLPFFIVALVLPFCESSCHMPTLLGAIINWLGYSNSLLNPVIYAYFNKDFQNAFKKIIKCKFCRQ
In short: (§1)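 [35S]-GTPγS binding in membranes from 10^6 cells (HEK293 for 5-HT1A; CHO for 5-HT1B, 5-HT1D), preincubated 30 min at 30 °C with compound in 20 mM HEPES pH 7.4, 3 mM MgCl2, 100 mM NaCl, 10 μM GDP, 0.2 mM ascorbate. 100 pM [35S]-GTPγS added, 30 min more at 30 °C; nonspecific with 20 μM GTPγS; filtration and scintillation counting.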

Rattus norvegicus = assay: Inhibition of 8-OH-DPAT-induced hyperlocomotory activity in Sprague-Dawley rat administered orally 60 mins before 8-OH-DPATchallenge; format: functional
In short: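 Male Sprague-Dawley rats (250–350 g) dosed orally (5 mL/kg) at 0.03, 0.1 or 0.3 mg/kg or vehicle, 60 min before sc 8-OH-DPAT 0.2 mg/kg (2 mL/kg). Total distance travelled recorded by infrared sensors over 30 min immediately after; 8–9 rats per group.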

[2] = target: 5-hydroxytryptamine receptor 1B (Homo sapiens, UniProt P28222); assay: Intrinsic activity at human recombinant 5-HT1B receptor expressed in CHO cells by [S35]GTPgammaS binding assay relative to 5-HT; format: functional, cell-based; in short: as §1
[3] = target: T2, 5-hydroxytryptamine receptor 1D (Homo sapiens, UniProt P28221); assay: Intrinsic activity at human recombinant 5-HT1D receptor expressed in CHO cells by [S35]GTPgammaS binding assay relative to 5-HT; format: functional, cell-based; in short: as §1
[4] = target: T2, 5-hydroxytryptamine receptor 1D; assay: Inverse agonist activity at human recombinant 5-HT1D receptor expressed in CHO cells by [S35]GTPgammaS binding assay; format: functional, cell-based; in short: as §1
[5] = Solubility of the compound in simulated gastric fluid at pH 1.2 at 25 degC; format: physicochemical
[6] = Solubility of the compound in fed state simulated intestinal fluid at pH 5.5 at 25 degC; format: physicochemical
In short: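 Solubility determined at 25 °C in fed state simulated intestinal fluid at pH 5.5.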

[7] = Solubility of the compound in water; format: physicochemical
In short: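 Measured on the dihydrochloride salt form, dissolved in water.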

[8] = Clearance in Sprague-Dawley rat at 0.5 mg/kg, iv after 24 hrs; format: ADME, organism-based; design: dose 0.5 mg/kg, route intravenous; conditions: in vivo
In short: (§2)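 Male Sprague-Dawley rats given 0.5 mg/kg iv (2 mL/kg, 2.5% DMSO in glucosate solution), n=3, cassette dosing; blood collected at intervals up to 24 h, protein precipitation and LC-MS/MS quantification.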

[9] = Half life in Sprague-Dawley rat at 0.5 mg/kg, iv after 24 hrs; format: ADME, organism-based; design: dose 0.5 mg/kg, route intravenous; conditions: in vivo; in short: as §2
[10] = Oral bioavailability in Sprague-Dawley rat at 1 mg/kg, po after 24 hrs; format: ADME, organism-based; conditions: in vivo
In short: (§3)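 Male Sprague-Dawley rats dosed po at 1 mg/kg (10 mL/kg, 1% DMSO in aqueous 0.5% methocel), n=3, as a cassette with other compounds; blood sampled at intervals up to 24 h and analysed by protein precipitation then LC-MS/MS.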

[11] = Cmax in Sprague-Dawley rat at 1 mg/kg, po after 24 hrs; format: ADME, organism-based; design: dose 1 mg/kg, route oral; conditions: in vivo; in short: as §3
[12] = AUC (0 to infinity) in Sprague-Dawley rat at 1 mg/kg, po after 24 hrs; format: ADME, organism-based; design: time infinity, dose 1 mg/kg, route oral; conditions: plasma; in short: as §3
[13] = Ratio of drug level in brain to blood in Sprague-Dawley rat after 1 hr; format: ADME, tissue-based; conditions: read-out: BBR
In short: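 Male Sprague-Dawley rats dosed iv at 0.5 mg/kg (2.5% DMSO in glucosate), n=3, as a cassette. At 1 h, CO2 anaesthesia, blood taken by heart puncture and brain removed. Both matrices analysed by protein precipitation and LC-MS/MS.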

[14] = Clearance in dog at 0.5 mg/kg, iv; conditions: in vivo
[15] = Half life in dog at 0.5 mg/kg, iv; conditions: in vivo
[16] = Clearance in cynomolgus monkey at 1 mg/kg, iv; conditions: in vivo
[17] = Half life in cynomolgus monkey at 1 mg/kg, iv; conditions: in vivo
in vivo [18] = conditions: dog, po, 1 mg/kg
in vivo [19] = conditions: dog, po, 10 mg/kg
in vivo [20] = conditions: dog, plasma, po, 10 mg/kg
in vivo [21] = conditions: cynomolgus monkey, po, 10 mg/kg
in vivo [22] = conditions: cynomolgus monkey, po, 10 mg/kg; remark: listed apart in the source
in vivo [23] = conditions: cynomolgus monkey, plasma, po, 10 mg/kg
[24] = target: T2, 5-hydroxytryptamine receptor 1D; assay: Displacement of [3H]5-HT from human recombinant 5-HT1D receptor expressed in CHO cells; format: cell-based
[25] = target: Sodium-dependent serotonin transporter (Rattus norvegicus, UniProt P31652); assay: Inhibition of [3H]5-HT uptake at SERT in rat cortical synaptosomes; format: subcellular, Brain
[26] = target: Voltage-gated inwardly rectifying potassium channel KCNH2 (Homo sapiens, UniProt Q12809); assay: Displacement of [3H]dofetilide from human ERG by SPA
[27] = target: 5-hydroxytryptamine receptor 2A (Homo sapiens, UniProt P28223); assay: Binding affinity to human recombinant 5-HT2A receptor by radioligand displacement assay
[28] = target: 5-hydroxytryptamine receptor 2B (Homo sapiens, UniProt P41595); assay: Binding affinity to human recombinant 5-HT2B receptor by radioligand displacement assay
[29] = target: T3, 5-hydroxytryptamine receptor 2C (Homo sapiens, UniProt P28335); assay: Binding affinity to human recombinant 5-HT2C receptor by radioligand displacement assay
T3 sequence (P28335 whole entry): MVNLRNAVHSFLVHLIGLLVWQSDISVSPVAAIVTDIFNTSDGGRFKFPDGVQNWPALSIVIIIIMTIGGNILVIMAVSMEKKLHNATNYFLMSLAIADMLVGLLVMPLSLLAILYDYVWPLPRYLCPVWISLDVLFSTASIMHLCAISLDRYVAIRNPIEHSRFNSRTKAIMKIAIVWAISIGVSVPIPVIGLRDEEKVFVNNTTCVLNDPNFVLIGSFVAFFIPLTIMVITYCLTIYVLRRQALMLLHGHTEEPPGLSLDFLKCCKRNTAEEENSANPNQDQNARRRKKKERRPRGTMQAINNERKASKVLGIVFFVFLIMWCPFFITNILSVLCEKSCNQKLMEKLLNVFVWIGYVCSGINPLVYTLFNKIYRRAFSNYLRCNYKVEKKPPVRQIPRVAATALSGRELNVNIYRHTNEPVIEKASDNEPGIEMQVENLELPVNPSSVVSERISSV

[30] = target: 5-hydroxytryptamine receptor 6 (Homo sapiens, UniProt P50406); assay: Binding affinity to human recombinant 5-HT6 receptor by radioligand displacement assay
[31] = target: 5-hydroxytryptamine receptor 7 (Homo sapiens, UniProt P34969); assay: Binding affinity to human recombinant 5-HT7 receptor by radioligand displacement assay
D(2) dopamine receptor = D(2) dopamine receptor (Homo sapiens, UniProt P14416); assay: Binding affinity to human recombinant dopamine D2 receptor by radioligand displacement assay
D(3) dopamine receptor = D(3) dopamine receptor (Homo sapiens, UniProt P35462); assay: Binding affinity to human recombinant dopamine D3 receptor by radioligand displacement assay
Chain of D(3) dopamine receptor (P35462 whole entry): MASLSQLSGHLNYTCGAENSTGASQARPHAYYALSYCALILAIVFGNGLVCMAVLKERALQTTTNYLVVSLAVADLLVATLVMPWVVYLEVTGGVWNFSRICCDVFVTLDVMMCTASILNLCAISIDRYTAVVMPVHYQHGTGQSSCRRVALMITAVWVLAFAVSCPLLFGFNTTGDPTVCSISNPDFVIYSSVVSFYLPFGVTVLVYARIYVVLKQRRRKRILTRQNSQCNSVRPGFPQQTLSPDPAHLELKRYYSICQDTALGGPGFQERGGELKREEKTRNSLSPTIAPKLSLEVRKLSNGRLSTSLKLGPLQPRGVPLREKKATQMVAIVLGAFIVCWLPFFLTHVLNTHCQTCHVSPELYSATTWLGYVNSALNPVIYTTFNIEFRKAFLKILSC

Chain of 5-hydroxytryptamine receptor 1B (P28222 whole entry): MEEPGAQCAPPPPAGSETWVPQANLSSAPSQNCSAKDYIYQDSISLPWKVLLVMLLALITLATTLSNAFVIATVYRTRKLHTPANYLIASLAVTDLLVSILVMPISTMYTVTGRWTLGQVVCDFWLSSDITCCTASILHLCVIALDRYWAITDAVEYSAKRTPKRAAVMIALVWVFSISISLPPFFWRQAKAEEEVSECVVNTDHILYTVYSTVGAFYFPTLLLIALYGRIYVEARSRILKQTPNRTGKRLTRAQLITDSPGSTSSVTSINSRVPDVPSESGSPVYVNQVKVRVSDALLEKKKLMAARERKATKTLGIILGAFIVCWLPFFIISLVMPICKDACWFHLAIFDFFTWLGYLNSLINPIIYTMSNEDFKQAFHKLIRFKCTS
T2 sequence (P28221 whole entry): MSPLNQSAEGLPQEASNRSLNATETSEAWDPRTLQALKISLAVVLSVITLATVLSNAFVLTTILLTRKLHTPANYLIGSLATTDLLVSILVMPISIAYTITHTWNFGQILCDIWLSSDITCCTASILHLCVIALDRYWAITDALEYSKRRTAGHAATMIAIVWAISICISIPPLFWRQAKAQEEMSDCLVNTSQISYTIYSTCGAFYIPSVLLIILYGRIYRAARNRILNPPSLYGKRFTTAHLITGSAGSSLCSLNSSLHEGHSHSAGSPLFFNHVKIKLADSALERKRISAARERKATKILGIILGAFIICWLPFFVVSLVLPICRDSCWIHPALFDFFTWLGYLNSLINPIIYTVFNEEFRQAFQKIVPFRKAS
Chain of 5-hydroxytryptamine receptor 2B (P41595 whole entry): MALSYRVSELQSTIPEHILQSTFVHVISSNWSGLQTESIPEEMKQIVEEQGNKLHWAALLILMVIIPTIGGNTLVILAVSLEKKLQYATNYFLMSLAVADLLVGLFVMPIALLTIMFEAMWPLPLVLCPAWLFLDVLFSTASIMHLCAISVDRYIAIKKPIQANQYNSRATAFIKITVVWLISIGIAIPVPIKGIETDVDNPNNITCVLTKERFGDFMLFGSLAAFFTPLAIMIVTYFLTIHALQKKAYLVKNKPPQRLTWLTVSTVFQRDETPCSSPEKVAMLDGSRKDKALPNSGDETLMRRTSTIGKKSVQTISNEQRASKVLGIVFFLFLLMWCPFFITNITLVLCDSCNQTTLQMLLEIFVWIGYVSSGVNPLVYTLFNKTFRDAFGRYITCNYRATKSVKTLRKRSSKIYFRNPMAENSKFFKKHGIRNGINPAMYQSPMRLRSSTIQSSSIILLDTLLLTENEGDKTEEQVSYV
Chain of Voltage-gated inwardly rectifying potassium channel KCNH2 (Q12809 whole entry): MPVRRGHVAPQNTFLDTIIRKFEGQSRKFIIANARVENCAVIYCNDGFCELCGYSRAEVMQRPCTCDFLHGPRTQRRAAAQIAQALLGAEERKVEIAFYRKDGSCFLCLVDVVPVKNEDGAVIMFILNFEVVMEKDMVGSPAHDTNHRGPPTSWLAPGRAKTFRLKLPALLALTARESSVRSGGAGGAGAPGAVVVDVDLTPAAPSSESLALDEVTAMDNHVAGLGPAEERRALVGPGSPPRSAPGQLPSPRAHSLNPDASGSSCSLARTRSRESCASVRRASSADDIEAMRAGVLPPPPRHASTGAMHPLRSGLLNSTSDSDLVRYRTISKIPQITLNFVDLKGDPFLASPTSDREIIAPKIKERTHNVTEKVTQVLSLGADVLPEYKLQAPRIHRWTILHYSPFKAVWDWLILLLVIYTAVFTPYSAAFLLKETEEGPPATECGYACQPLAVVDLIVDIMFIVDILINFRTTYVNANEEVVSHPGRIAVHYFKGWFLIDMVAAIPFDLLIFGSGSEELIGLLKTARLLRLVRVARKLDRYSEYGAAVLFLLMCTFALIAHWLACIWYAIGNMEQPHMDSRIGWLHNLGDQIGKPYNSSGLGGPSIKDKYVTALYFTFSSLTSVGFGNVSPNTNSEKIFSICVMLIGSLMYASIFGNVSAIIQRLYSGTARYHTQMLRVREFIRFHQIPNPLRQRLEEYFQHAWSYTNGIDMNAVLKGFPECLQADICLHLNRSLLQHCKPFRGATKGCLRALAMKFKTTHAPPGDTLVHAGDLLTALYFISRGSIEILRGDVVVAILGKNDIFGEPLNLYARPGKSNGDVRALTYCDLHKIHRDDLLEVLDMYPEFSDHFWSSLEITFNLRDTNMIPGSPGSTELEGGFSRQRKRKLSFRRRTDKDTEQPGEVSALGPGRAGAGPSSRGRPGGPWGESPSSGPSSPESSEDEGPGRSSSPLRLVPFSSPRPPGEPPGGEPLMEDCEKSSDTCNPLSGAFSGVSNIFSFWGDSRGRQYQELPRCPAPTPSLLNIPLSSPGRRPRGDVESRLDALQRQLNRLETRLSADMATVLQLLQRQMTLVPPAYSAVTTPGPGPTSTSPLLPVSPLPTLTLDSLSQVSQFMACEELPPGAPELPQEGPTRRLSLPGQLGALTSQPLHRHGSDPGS
Chain of 5-hydroxytryptamine receptor 7 (P34969 whole entry): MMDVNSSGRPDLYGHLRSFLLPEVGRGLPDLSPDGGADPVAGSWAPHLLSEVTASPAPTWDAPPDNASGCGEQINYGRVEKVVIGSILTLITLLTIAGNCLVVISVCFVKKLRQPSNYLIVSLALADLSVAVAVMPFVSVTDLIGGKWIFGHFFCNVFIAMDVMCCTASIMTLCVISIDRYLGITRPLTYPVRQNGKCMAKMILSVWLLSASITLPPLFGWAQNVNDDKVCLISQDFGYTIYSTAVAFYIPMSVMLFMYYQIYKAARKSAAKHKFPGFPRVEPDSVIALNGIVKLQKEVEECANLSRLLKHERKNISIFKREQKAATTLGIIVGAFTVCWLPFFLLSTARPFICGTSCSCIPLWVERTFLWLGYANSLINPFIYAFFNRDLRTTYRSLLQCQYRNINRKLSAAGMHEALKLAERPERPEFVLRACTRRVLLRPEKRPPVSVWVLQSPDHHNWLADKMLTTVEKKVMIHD
Chain of 5-hydroxytryptamine receptor 2A (P28223 whole entry): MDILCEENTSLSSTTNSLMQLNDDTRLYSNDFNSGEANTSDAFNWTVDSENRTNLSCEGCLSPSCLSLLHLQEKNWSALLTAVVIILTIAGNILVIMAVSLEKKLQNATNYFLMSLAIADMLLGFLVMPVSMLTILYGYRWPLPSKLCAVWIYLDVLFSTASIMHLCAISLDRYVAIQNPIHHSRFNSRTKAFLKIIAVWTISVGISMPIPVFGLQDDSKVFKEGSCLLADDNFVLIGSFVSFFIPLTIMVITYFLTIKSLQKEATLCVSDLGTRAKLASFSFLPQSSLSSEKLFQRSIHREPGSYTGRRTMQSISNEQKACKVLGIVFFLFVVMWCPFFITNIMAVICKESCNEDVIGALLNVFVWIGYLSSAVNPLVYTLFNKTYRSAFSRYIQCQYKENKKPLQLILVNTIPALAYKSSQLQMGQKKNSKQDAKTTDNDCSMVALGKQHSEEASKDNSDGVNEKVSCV
Chain of 5-hydroxytryptamine receptor 6 (P50406 whole entry): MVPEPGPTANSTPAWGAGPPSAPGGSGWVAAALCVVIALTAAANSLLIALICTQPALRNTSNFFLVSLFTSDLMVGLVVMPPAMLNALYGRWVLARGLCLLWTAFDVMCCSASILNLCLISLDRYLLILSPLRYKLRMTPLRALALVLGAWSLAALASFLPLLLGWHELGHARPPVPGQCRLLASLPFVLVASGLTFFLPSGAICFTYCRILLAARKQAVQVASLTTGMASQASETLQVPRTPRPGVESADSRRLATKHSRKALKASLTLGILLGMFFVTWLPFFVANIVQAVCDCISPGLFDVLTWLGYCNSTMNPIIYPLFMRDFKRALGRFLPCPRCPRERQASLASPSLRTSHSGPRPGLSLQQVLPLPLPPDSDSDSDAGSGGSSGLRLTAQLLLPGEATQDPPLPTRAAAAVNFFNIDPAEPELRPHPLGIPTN
Chain of D(2) dopamine receptor (P14416 whole entry): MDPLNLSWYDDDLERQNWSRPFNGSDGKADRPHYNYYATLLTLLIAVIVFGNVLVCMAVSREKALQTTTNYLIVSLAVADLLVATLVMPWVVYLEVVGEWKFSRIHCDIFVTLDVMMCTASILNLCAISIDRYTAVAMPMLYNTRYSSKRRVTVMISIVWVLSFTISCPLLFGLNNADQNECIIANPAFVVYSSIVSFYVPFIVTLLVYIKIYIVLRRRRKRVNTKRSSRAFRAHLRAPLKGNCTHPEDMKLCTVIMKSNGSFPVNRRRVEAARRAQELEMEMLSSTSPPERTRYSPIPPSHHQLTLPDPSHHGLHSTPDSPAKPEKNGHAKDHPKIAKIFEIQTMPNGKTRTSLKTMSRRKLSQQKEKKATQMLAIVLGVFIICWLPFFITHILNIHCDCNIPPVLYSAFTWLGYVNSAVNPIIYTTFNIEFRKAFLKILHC

SMILES: CC(=O)Nc1cccc(CCN2CCN(c3cccc4nc(C)ccc34)CC2)c1
- Intrinsic activity [1]: 0
- inhibition (Rattus norvegicus): Dose-dependent effect
- Activity [4]: Active
- Intrinsic activity [2]: 0

SMILES: Cc1ccc2c(N3CCN(CCc4cccc(NS(C)(=O)=O)c4)CC3)cccc2n1
- Intrinsic activity [1]: 0
- inhibition (Rattus norvegicus): Dose-dependent effect
- Activity [4]: Active
- Intrinsic activity [2]: 0.1

More lines, main results first:

- Intrinsic activity [1]: 0
- Intrinsic activity [2]: 0
- Intrinsic activity [3]: 0
SMILES: Cc1ccc2c(N3CCN(CCc4cccc(N5CCNC5=O)c4)CC3)cccc2n1
- inhibition (Rattus norvegicus): Dose-dependent effect

- solubility [5]: > 10000 µg/mL
- solubility [6]: 500 µg/mL
- solubility [7]: > 10000 µg/mL
- clearance [8]: 11 mL/min/kg
- half-life [9]: 3.2 h
- bioavailability [10]: 58%
- Cmax [11]: 122 ng/mL
- AUC(0-inf) [12]: 889 ng·h/mL
- Kp at 1 h [13]: 0.5
- clearance [14]: 60 mL/min/kg
- half-life [15]: 0.8 h
- clearance [16]: 25 mL/min/kg
- half-life [17]: 5.3 h
- bioavailability (in vivo [18]): 6%
- Cmax (in vivo [19]): 1300 ng/mL
- AUC(0-inf) (in vivo [20]): 2550 ng·h/mL
- bioavailability (in vivo [21]): 63%
- Cmax (in vivo [22]): 1390 ng/mL
- AUC(0-inf) (in vivo [23]): 4220 ng·h/mL
SMILES: Cc1ccc2c(N3CCN(CCc4cccc(N5CCNC5=O)c4)CC3)cccc2n1.Cl.Cl
- ED50 (Rattus norvegicus; po): 0.03 mg/kg

- Ki [24]: 0.158 nM
- Ki [25]: 501 nM
- Intrinsic activity [1]: 0
- Activity [4]: Active
- Intrinsic activity [2]: 0
- Ki [27]: 794 nM
- Ki [28]: 1260 nM
- Ki [29]: > 5010 nM
- Ki [30]: 3160 nM
- Ki [31]: 501 nM
- Ki (D(2) dopamine receptor): 794 nM
- Ki (D(3) dopamine receptor): 200 nM
SMILES: Cc1ccc2c(N3CCN(CCc4cccc(N5CCOC5=O)c4)CC3)cccc2n1
- Ki [26]: 2000 nM

— ChEMBL document CHEMBL1629528 (J Med Chem, 2010)
